Data on nine compounds can be found in ChEMBL document CHEMBL2021776, “Highly potent and selective fluorescent antagonists of the human adenosine A₃ receptor based on the 1,2,4-triazolo[4,3-a]quinoxalin-1-one scaffold” (J Med Chem, 2012).

Test [1] addresses T1, Adenosine receptor A3 (Homo sapiens, UniProt P0DMS8).
T1 sequence (P0DMS8 whole entry): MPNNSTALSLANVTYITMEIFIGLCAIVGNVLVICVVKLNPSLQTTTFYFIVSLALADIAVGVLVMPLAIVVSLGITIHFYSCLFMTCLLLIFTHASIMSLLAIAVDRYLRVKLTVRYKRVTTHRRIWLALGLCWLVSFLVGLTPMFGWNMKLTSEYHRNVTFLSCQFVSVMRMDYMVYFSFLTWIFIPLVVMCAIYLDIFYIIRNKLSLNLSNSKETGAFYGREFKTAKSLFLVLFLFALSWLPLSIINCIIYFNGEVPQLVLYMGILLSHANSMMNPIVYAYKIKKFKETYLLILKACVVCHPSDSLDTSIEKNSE
Briefly: Antagonist activity at human adenosine A3 receptor expressed in forskolin-stimulated CHO cells assessed as inhibition of NECA-induced CRE-SPAP gene transcription by measuring intracellular cAMP level after 5 hrs. Format: functional, cell-based. In outline: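 Clonal CHO cells co-expressing CRE-SPAP reporter and human A3 receptor, serum-starved 18 h. Three antagonist concentrations for 30 min at 37 °C, then NECA curves for 30 min, then 1 μM forskolin for 5 h. After 1 h in fresh medium and 65 °C heat step, SPAP activity read as 4-nitrophenyl phosphate hydrolysis (405 nm). Curves globally fitted to an interaction model.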
(In general: cAMP levels reflect the balance of adenylyl cyclase and phosphodiesterase activity.)

For test [2], the target named is T2, Adenosine receptor A3 (Homo sapiens) (UniProt P0DMS8).
T2 sequence (whole entry): T1 sequence (P0DMS8 whole entry)
Description: Binding affinity to human adenosine A3 receptor expressed in CHO cells assessed as intracellular fluorescence level after 10 mins by confocal microscopic analysis. Format: cell-based. The method, boiled down: (§1)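 Live CHO cells stably expressing human A3 receptor were washed in HBS. They were preincubated 30 min at 37 °C with or without 100 nM MRS1220, then exposed to 25 nM fluorescent ligand for 10 min. Single equatorial confocal images were taken in the continued presence of ligand, using identical laser and detector settings. Images are representative of 3−5 experiments.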

For test [3], the target named is T3, Adenosine receptor A1 (Homo sapiens, UniProt P30542).
T3 sequence (P30542 whole entry): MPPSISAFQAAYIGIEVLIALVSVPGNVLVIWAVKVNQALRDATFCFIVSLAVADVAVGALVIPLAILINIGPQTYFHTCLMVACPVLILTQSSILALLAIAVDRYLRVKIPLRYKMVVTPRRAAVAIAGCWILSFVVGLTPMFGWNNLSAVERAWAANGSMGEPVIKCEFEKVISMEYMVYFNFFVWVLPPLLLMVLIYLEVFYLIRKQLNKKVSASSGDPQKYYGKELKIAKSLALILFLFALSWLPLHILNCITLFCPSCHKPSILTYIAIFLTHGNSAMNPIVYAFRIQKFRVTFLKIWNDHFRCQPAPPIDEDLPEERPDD
Briefly: Antagonist activity at human adenosine A1 receptor expressed in CHO cells assessed as inhibition of NECA-induced increase of intracellular calcium level after 5 hrs. A general note: Calcium assays in cells follow changes in intracellular calcium, usually with a dye or a luminescent sensor.

In test [4] the target is T4, Adenosine receptor A2b (Homo sapiens, UniProt P29275).
T4 sequence (P29275 whole entry): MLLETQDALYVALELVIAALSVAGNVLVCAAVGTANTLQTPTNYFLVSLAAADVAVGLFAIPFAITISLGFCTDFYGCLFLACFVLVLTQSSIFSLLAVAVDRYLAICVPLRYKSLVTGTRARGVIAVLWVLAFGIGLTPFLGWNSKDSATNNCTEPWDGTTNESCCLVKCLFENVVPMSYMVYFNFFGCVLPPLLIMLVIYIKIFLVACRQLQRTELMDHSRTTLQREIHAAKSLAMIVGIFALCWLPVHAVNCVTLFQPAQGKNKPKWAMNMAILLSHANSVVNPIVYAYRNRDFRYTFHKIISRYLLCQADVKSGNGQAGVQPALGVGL
Description: Antagonist activity at adenosine A2B receptor in HEK293 cells expressing glosensor cAMP biosensor assessed as inhibition of NECA-induced increase of intracellular cAMP level after 5 hrs. In kind it is functional, cell-based. The method, boiled down:
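HEK293 cells stably expressing Glosensor cAMP biosensor, with endogenous human A2B receptor. Cells equilibrated 2 h at 37 °C in HBSS with 3% v/v Glosensor reagent. Antagonist added at 1.5 h, NECA at 2 h. Luminescence read every 2 min for 60 min; maximal read used. pKD estimated from rightward shift of NECA curve by 1 μM antagonist via dose ratio.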

Test [5] addresses T5, Adenosine receptor A1 (Homo sapiens) (UniProt P30542).
T5 sequence (whole entry): T3 sequence (P30542 whole entry)
Description: Binding affinity to human full length human adenosine A1 receptor expressed in CHO cells up to 100 nM after 10 mins by confocal microscopic analysis. Format: cell-based. In outline: (§2)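 Live CHO cells stably expressing human A1 receptor were washed in HBS. They were preincubated 30 min at 37 °C with or without 100 nM DPCPX, then exposed to fluorescent ligand (25 nM, or up to 100 nM) for 10 min. Single equatorial confocal images were taken using identical laser power, gain and offset.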

The species named for test [6] is Homo sapiens. Briefly: Selectivity ratio of human A1 receptor to human A3 receptor.
The target of test [7] is T2, Adenosine receptor A3 (Homo sapiens). Briefly: Binding affinity to human adenosine A3 receptor expressed in CHO cells assessed as intracellular fluorescence level after 10 mins by confocal microscopic analysis in presence of MRS1220 treated 30 mins before compound challenge. Format: cell-based. In outline: as §1
Test [8] addresses T5, Adenosine receptor A1 (Homo sapiens). Description: Binding affinity to human full length human adenosine A1 receptor expressed in CHO cells after 10 mins by confocal microscopic analysis in presence of DPCPX treated 30 mins before compound challenge. In kind it is cell-based. In outline:
as §2

The target is the same in test [9]. Description: Binding affinity to human full length human adenosine A1 receptor expressed in CHO cells at 25 nM after 10 mins by confocal microscopic analysis. Format: cell-based. The method, boiled down:
as §2

Activity calls are given as the source filed them. The calls are words filed in the database; no cut-off is given here. Bounds are passed on as bounds.

For the compound `COc1ccc(-n2nc3c(NC(=O)CCC(=O)NCCOCCOCCN)nc4ccccc4n3c2=O)cc1`, in test [1], the Kd (usually the free concentration of one partner at which half of the binding sites on the other are occupied at equilibrium, for simple one-to-one binding) is 20.9 nM.

Regarding `CCN1/C(=C/C=C/C=C/C2=[N+](CCCCCC(=O)NCCOCCOCCNC(=O)CCC(=O)Nc3nc4ccccc4n4c(=O)n(-c5ccc(OC)cc5)nc34)c3cc(S(=O)(=O)[O-])ccc3C2(C)C)C(C)(C)c2cc(S(=O)(=O)O)ccc21`, the dissociation constant (Kd) in [1] was 148 nM.

As to `COc1ccc(-n2nc3c(NC(=O)CN)nc4ccccc4n3c2=O)cc1`, the Kd in test [1] was 1.45 nM.

Regarding `COc1ccc(-n2nc3c(NC(=O)c4ccc(N)cc4)nc4ccccc4n3c2=O)cc1`, the Kd in test [1] is 38 nM.

Regarding `COc1ccc(-n2nc3c(NC(=O)CCC(=O)NCCOCCOCCNC(=O)CCOCCOCCOCCOCCOCCOCCOCCOCCOCCOCCOCCOCCNC(=O)c4ccc(-c5c6ccc(=[N+](C)C)cc-6oc6cc(N(C)C)ccc56)c(C(=O)[O-])c4)nc4ccccc4n3c2=O)cc1`, the Kd in [1] is 5.62 nM.

As for `COc1ccc(-n2nc3c(NC(=O)CCC(=O)NCCOCCOCCNC(=O)CCCCCNC(=O)COc4ccc(/C=C/C5=[N+]6C(=Cc7ccc(-c8cccs8)n7[B-]6(F)F)C=C5)cc4)nc4ccccc4n3c2=O)cc1`, the result in test [2] was Active. Moreover, the results for the Kd in test [3], in [1] and in test [4] were 275 nM, 0.437 nM and < 1000 nM, respectively. Also, the result in test [5] and in test [7] was inactive. Besides, the Selectivity ratio in test [6] is 650.

As for `COc1ccc(-n2nc3c(NC(=O)CCC(=O)NCCOCCOCCNC(=O)CCCCCNC(=O)COc4ccc(C5=[N+]6C(=Cc7ccc(-c8cccs8)n7[B-]6(F)F)C=C5)cc4)nc4ccccc4n3c2=O)cc1`, the result in [2], in test [9] and in [7] was Active. Further, the Kd in test [3] was 166 nM; in test [1], 3.39 nM; in [4], < 1000 nM. For the same compound, the result in test [8] was inactive. The Selectivity ratio in test [6] worked out at 50.

`COc1ccc(-n2nc3c(NC(=O)CCC(=O)NCCCCCCCCN)nc4ccccc4n3c2=O)cc1`: the dissociation constant (Kd) in [1] is 0.331 nM.

On to `COc1ccc(-n2nc3c(NC(=O)CCC(=O)NCCCCCCCCNC(=O)CCCCCNC(=O)COc4ccc(/C=C/C5=[N+]6C(=Cc7ccc(-c8cccs8)n7[B-]6(F)F)C=C5)cc4)nc4ccccc4n3c2=O)cc1`, for which the Kd in test [1] was 16.6 nM.
